Data set [1] has as its system Brain. Briefly: Decrease in binding in MDR1a/b and BCRP1 deficient FVB mouse brain. As to conditions: in vitro.
Data set [2] deals with Brain. Kind of data set: Decrease in binding in MDR1a/b deficient FVB mouse brain. As to conditions: in vitro.
The nature of data set [3]: Ratio of drug level from brain to blood in MDR1a/b deficient FVB mouse. Type of data set: ADME, tissue-based. As to conditions: brain and blood. The procedure, abridged: (§1)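 Mice (wild-type, Mdr1a/b(−/−), Bcrp1(−/−), Mdr1a/b(−/−)Bcrp1(−/−); n = 3 per type) under isoflurane anaesthesia, warmed to about 38 °C. Whole-brain SUV taken at 25 min. Brain-to-blood ratio = individual brain SUV ÷ mean whole-blood SUV from separate groups, with blood drawn retro-orbitally at 25 min and gamma-counted.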

Data set [4] can be described thus: Ratio of drug level from brain to blood in MDR1a/b and BCRP1 deficient FVB mouse. Type of data set: ADME, tissue-based. The procedure, abridged: as §1
The test system of data set [5] is Brain. Kind of data set: Drug uptake in rat brain after 0.5 to 1.3 mins. Type of data set: ADME, tissue-based. As to conditions: in vivo. The procedure, abridged: (§2)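 Naïve rats under isoflurane anaesthesia (1.5–2% maintenance), warmed to about 38 °C, with femoral artery and vein catheters. Baseline dynamic PET, whole-brain TACs expressed as SUV. Arterial blood sampled frequently and gamma-counted.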

Data set [6] deals with Brain. Kind of data set: Decrease in binding in BCRP1 deficient FVB mouse brain. As to conditions: in vitro.
A short description of data set [7]: Ratio of drug level from brain to blood in wild type FVB mouse. Type of data set: ADME, tissue-based. The settings on record: brain and blood. The procedure, abridged: (§3)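 Single 60-min dynamic PET scan, whole brain outlined, SUV read at 25 min. Venous blood drawn retro-orbitally at 25 min in separate groups, gamma-counted and decay-corrected. Brain SUV of each animal divided by mean blood SUV of that group.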

Data set [8] is described as follows: Ratio of drug level from brain to blood in BCRP1 deficient FVB mouse. Type of data set: ADME, tissue-based. As to conditions: brain and blood. An outline of the steps: as §3
Data set [9] in a line: Inhibition of MRP.
Data set [10] concerns Brain. Briefly: Biodistribution in mouse brain. Type of data set: ADME, organism-based. As to conditions: in vivo. The procedure, abridged: as §1
Data set [11] concerns the target T1, Broad substrate specificity ATP-binding cassette transporter ABCG2 (Homo sapiens, UniProt Q9UNQ0).
T1 sequence (Q9UNQ0 whole entry): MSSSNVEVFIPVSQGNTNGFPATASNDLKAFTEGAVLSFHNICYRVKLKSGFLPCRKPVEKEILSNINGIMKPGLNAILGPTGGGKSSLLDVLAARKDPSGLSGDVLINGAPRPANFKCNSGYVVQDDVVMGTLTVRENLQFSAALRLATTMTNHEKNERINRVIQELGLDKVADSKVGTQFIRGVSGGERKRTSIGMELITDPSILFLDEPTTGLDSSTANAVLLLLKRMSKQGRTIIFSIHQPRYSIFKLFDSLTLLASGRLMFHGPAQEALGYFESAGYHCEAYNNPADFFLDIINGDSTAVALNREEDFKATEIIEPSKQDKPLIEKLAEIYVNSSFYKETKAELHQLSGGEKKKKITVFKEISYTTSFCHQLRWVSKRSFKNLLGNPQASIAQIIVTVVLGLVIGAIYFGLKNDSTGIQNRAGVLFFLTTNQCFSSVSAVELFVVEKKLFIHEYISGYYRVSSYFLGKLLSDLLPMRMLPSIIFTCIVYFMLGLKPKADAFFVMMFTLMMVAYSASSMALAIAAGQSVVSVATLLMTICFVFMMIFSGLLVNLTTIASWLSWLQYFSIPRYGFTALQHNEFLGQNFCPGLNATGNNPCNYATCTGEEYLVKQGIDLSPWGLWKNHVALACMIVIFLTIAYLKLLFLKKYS
Briefly: Inhibition of BCRP.

Data set [12] has as its system Brain. Kind of data set: Drug uptake in rat brain at 5 mg/kg, iv after 60 mins post-radiotracer administration. Type of data set: ADME, organism-based. Also noted: dose 5 mg/kg, route intravenous. The settings on record: in vivo, 1 h.
The subject of data set [13] is Brain. Briefly: Drug uptake in rat brain at 15 mg/kg, iv after 60 mins post-radiotracer administration. Type of data set: ADME, organism-based. Also noted: dose 15 mg/kg, route intravenous. The settings on record: in vivo, 1 h.
Data set [14] relates to Brain. Briefly: Drug uptake in rat brain after 25 mins. Type of data set: ADME, tissue-based. As to conditions: in vivo. The procedure, abridged:
as §2

Each structure is given as a SMILES string. The source made the active and inactive calls. The rule behind the calls is not given here.

Consider `COc1cc2c(cc1OC)CN(CCc1ccc(NC(=O)c3cc(O[11CH3])c(OC)cc3NC(=O)c3cnc4ccccc4c3)cc1)CC2` [[11C]TARIQUIDAR], for which the “% decrease in binding” value in the data set with Brain [1] was determined as 46%; in the data set on Brain [2], 49%; in the data set on Brain [6] it was 41%. In addition, the Kp in [3] came out at 3.4; in [4] it was 14.5; in data set [7], 1; in data set [8], 1.8. In the data set with Brain [5], this compound yielded an SUV of 0.71.
In the case of `COc1cc2c(cc1OC)CN(CCc1ccc(NC(=O)c3cc(OC)c(OC)cc3NC(=O)c3cnc4ccccc4c3)cc1)CC2` [TARIQUIDAR], the inhibition entry in data set [9] was “Active”. In the data set with Brain [10], this compound yielded an Activity of 24%. For the same compound, the “inhibition (INH)” value in data set [11] is listed as “Active”.
With `COc1cc2c(cc1OC)CN(CCc1ccc(NC(=O)c3cccc4c(=O)c5cccc(OC)c5[nH]c34)cc1)CC2` [ELACRIDAR], the values for the SUV in the data set with Brain [12], in the data set with Brain [13] and in the data set with Brain [14] were 0.71, 0.43 and 0.19, respectively.
